In ChEMBL document CHEMBL1156022, “Discovery of N-{N-[(3-cyanobenzene) sulfonyl]-4(R)-(3,3-difluoropiperidin-1-yl)-(l)-prolyl}-4-[(3',5'-dichloro-isonicotinoyl) amino]-(l)-phenylalanine (MK-0617), a highly potent and orally active VLA-4 antagonist” (Bioorg Med Chem Lett, 2009):

Assays:
Integrin alpha-4/beta-1 [1] = biological target: T1, Integrin alpha-4/beta-1 (Homo sapiens, UniProt P05556+P13612); assay: Displacement of [35S]-labeled ligand from VLA4 in human Jurkat cells washed with buffer containing non activating Ca2+ and Mg2+ by competitive binding assay; type: cell-based
T1 sequence (P05556 whole entry): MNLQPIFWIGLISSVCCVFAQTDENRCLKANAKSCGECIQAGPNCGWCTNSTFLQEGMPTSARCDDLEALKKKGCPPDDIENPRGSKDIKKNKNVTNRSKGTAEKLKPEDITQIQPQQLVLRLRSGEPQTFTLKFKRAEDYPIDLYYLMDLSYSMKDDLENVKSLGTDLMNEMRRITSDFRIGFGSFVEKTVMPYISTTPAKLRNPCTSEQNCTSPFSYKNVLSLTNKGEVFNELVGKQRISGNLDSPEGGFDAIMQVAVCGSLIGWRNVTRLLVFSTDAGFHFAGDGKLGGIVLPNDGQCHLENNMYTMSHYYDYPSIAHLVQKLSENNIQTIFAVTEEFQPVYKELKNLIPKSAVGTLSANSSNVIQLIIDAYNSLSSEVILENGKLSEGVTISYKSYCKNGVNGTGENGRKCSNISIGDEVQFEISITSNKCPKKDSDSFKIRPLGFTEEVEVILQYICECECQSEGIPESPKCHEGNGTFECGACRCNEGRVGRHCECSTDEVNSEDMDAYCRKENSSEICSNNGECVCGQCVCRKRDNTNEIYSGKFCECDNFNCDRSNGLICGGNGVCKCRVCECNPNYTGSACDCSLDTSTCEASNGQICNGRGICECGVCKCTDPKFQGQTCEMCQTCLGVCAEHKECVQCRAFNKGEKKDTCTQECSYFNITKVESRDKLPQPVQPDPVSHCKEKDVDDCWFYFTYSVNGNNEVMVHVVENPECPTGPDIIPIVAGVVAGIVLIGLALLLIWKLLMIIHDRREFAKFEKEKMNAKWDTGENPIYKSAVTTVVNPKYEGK
T1 sequence (P13612 whole entry): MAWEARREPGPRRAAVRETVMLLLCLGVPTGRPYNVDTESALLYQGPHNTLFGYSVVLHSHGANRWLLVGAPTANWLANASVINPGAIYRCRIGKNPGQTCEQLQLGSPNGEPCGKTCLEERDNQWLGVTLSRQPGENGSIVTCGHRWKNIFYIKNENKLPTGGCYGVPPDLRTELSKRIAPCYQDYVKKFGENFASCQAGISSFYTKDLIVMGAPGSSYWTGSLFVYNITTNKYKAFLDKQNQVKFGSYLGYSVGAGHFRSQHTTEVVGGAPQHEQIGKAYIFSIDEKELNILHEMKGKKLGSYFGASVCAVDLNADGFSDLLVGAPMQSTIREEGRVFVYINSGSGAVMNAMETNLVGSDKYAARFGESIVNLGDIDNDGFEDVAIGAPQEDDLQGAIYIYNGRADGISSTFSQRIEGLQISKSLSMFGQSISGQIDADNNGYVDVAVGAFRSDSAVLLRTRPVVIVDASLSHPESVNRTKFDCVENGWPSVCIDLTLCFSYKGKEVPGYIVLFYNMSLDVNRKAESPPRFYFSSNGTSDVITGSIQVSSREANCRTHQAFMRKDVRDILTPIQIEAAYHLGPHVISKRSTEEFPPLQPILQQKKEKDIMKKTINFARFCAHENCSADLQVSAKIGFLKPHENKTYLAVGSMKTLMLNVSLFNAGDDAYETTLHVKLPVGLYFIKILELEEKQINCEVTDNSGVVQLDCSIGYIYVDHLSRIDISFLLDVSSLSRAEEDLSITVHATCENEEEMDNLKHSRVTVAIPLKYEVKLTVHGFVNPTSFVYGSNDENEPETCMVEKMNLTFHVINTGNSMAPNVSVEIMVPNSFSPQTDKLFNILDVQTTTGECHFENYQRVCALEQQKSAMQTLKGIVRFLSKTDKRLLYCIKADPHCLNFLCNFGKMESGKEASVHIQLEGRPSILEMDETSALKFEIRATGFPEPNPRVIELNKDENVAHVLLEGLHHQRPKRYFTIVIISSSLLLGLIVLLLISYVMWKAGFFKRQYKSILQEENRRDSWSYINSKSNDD
Outline: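 Competition binding in Jurkat cells with a ³⁵S-labeled ligand, VLA-4 held non-activated in Ca²⁺/Mg²⁺ buffer; IC₅₀ reported; data are means of three independent runs or n = 1.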

Integrin alpha-4/beta-1 [2] = biological target: T1, Integrin alpha-4/beta-1; assay: Receptor occupancy of VLA4 in whole blood washed with buffer containing activating Mn2+ at 37 degC after 3 hrs; type: tissue-based
Rattus norvegicus [3] = assay: Receptor occupancy of VLA4 in rat at 1.5 mg/kg after 24 hrs; type: functional
Outline: (§1)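 Ethyl ester prodrug given orally to rats at 1.5 mpk; VLA-4 receptor occupancy measured at 12 h and 24 h post-dose.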

[4] = system: Integrin alpha-4/beta-1 (Rattus norvegicus); assay: Receptor occupancy of VLA4 in rat whole blood washed with buffer containing non activating Ca2+ and Mg2+ at 37 degC after 12 hrs
Rattus norvegicus [5] = assay: AUC in rat at 5 mg/kg, po; type: ADME, organism-based, Plasma; parameters: dose 5 mg/kg, route oral; conditions: in vivo
[6] = Bioavailability in rat at 5 mg/kg, po; type: ADME, organism-based; conditions: in vivo
Integrin alpha-4/beta-1 [7] = biological target: T1, Integrin alpha-4/beta-1; assay: Displacement of [35S]-labeled ligand from VLA4 in human Jurkat cells washed with buffer containing activating Mn2+ by competitive binding assay; type: cell-based
Rattus norvegicus [8] = assay: Receptor occupancy of VLA4 in rat at 5 mg/kg, po after 24 hrs; type: functional
Outline: (§2)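 Parent acid given orally to rats at 5 mpk; VLA-4 receptor occupancy assayed at 12 h and 24 h after dosing.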

Rattus norvegicus [9] = assay: Receptor occupancy of VLA4 in rat at 5 mg/kg, po after 12 hrs; type: functional; outline: as §2
[10] = system: Integrin alpha-4/beta-1 (Rattus norvegicus); assay: Receptor occupancy of VLA4 in rat whole blood washed with buffer containing non activating Ca2+ and Mg2+ at 37 degC after 24 hrs
Integrin alpha-4/beta-1 [11] = biological target: T1, Integrin alpha-4/beta-1; assay: Inhibition of VLA4 in human whole blood
Outline: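 Competitive binding run in human whole blood; IC₅₀ read-out.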

[12] = Cmax in rat at 5 mg/kg, po; type: ADME, organism-based; parameters: dose 5 mg/kg, route oral; conditions: in vivo
[13] = Plasma clearance in rat at 5 mg/kg, po; type: ADME, organism-based; parameters: dose 5 mg/kg, route oral
Rattus norvegicus [14] = assay: Receptor occupancy of VLA4 in rat at 1.5 mg/kg after 12 hrs; type: functional; outline: as §1

N#Cc1cccc(S(=O)(=O)N2C[C@H](N3CCC(F)(F)C3)C[C@H]2C(=O)N[C@@H](Cc2ccc(NC(=O)c3c(Cl)cncc3Cl)cc2)C(=O)O)c1
IC50 (Integrin alpha-4/beta-1 [1]): 0.1 nM

N#Cc1cccc(S(=O)(=O)N2C[C@H](N3CCC(F)CC3)C[C@H]2C(=O)N[C@@H](Cc2ccc(NC(=O)c3c(Cl)cncc3Cl)cc2)C(=O)O)c1
IC50 (Integrin alpha-4/beta-1 [1]): 0.35 nM

N#Cc1cccc(S(=O)(=O)N2C[C@H](N3CCCCC3)C[C@H]2C(=O)N[C@@H](Cc2ccc(NC(=O)c3c(Cl)cncc3Cl)cc2)C(=O)O)c1
IC50 (Integrin alpha-4/beta-1 [1]): 0.11 nM

N#Cc1cccc(S(=O)(=O)N2C[C@H](N3CC[C@@H](F)C3)C[C@H]2C(=O)N[C@@H](Cc2ccc(NC(=O)c3c(Cl)cncc3Cl)cc2)C(=O)O)c1
IC50 (Integrin alpha-4/beta-1 [1]): 0.12 nM

N#Cc1cccc(S(=O)(=O)N2C[C@H](N3CC(F)(F)C3)C[C@H]2C(=O)N[C@@H](Cc2ccc(NC(=O)c3c(Cl)cncc3Cl)cc2)C(=O)O)c1
IC50 (Integrin alpha-4/beta-1 [1]): 0.9 nM

N#Cc1cccc(S(=O)(=O)N2C[C@H](NC3CCC3)C[C@H]2C(=O)N[C@@H](Cc2ccc(NC(=O)c3c(Cl)cncc3Cl)cc2)C(=O)O)c1
IC50 (Integrin alpha-4/beta-1 [1]): 0.15 nM | Activity (Integrin alpha-4/beta-1 [2]): 95%

N#Cc1cccc(S(=O)(=O)N2C[C@H](N3CCCC(F)C3)C[C@H]2C(=O)N[C@@H](Cc2ccc(NC(=O)c3c(Cl)cncc3Cl)cc2)C(=O)O)c1 (stereo not given in full)
IC50 (Integrin alpha-4/beta-1 [1]): 0.21 nM

N#Cc1cccc(S(=O)(=O)N2C[C@H](N3CC[C@H](F)C3)C[C@H]2C(=O)N[C@@H](Cc2ccc(NC(=O)c3c(Cl)cncc3Cl)cc2)C(=O)O)c1
IC50 (Integrin alpha-4/beta-1 [1]): 0.24 nM

CCOC(=O)[C@H](Cc1ccc(NC(=O)c2c(Cl)cncc2Cl)cc1)NC(=O)[C@@H]1C[C@@H](NC2CCC2)CN1S(=O)(=O)c1cccc(C#N)c1
Activity (Rattus norvegicus [3]): 25%

N#Cc1cccc(S(=O)(=O)N2C[C@H](N3CCC3)C[C@H]2C(=O)N[C@@H](Cc2ccc(NC(=O)c3c(Cl)cncc3Cl)cc2)C(=O)O)c1
IC50 (Integrin alpha-4/beta-1 [1]): 0.15 nM

N#Cc1cccc(S(=O)(=O)N2C[C@H](N3CCCC(F)(F)C3)C[C@H]2C(=O)N[C@@H](Cc2ccc(NC(=O)c3c(Cl)cncc3Cl)cc2)C(=O)O)c1
Activity [4]: 70% | AUC (Rattus norvegicus [5]): 50 nM·h | bioavailability [6]: < 5% | IC50 (Integrin alpha-4/beta-1 [7]): 0.02 nM | Activity (Rattus norvegicus [8]): 22% | Activity (Rattus norvegicus [9]): 65% | Activity [10]: 40% | IC50 (Integrin alpha-4/beta-1 [11]): 0.07 nM | IC50 (Integrin alpha-4/beta-1 [1]): 0.03 nM | Cmax [12]: 27 nM | CL/F [13]: > 100 mL/min/kg | Activity (Integrin alpha-4/beta-1 [2]): 95%

N#Cc1cccc(S(=O)(=O)N2C[C@H](N(CC(F)(F)F)C3CCC3)C[C@H]2C(=O)N[C@@H](Cc2ccc(NC(=O)c3c(Cl)cncc3Cl)cc2)C(=O)O)c1
IC50 (Integrin alpha-4/beta-1 [11]): 3.1 nM | IC50 (Integrin alpha-4/beta-1 [1]): 0.02 nM

CCOC(=O)[C@H](Cc1ccc(NC(=O)c2c(Cl)cncc2Cl)cc1)NC(=O)[C@@H]1C[C@@H](N2CCCC(F)(F)C2)CN1S(=O)(=O)c1cccc(C#N)c1
Activity (Rattus norvegicus [3]): 60% | Activity (Rattus norvegicus [14]): 88%

N#Cc1cccc(S(=O)(=O)N2C[C@H](N3CCC(F)(F)CC3)C[C@H]2C(=O)N[C@@H](Cc2ccc(NC(=O)c3c(Cl)cncc3Cl)cc2)C(=O)O)c1
IC50 (Integrin alpha-4/beta-1 [1]): 0.22 nM

N#Cc1cccc(S(=O)(=O)N2C[C@H](N3CC(F)C3)C[C@H]2C(=O)N[C@@H](Cc2ccc(NC(=O)c3c(Cl)cncc3Cl)cc2)C(=O)O)c1
IC50 (Integrin alpha-4/beta-1 [1]): 0.27 nM

N#Cc1cccc(S(=O)(=O)N2C[C@H](N3CCCC3)C[C@H]2C(=O)N[C@@H](Cc2ccc(NC(=O)c3c(Cl)cncc3Cl)cc2)C(=O)O)c1
IC50 (Integrin alpha-4/beta-1 [1]): 0.22 nM
